The source made the active and inactive calls. No cut-off for these calls is given here.
Assays:
[1] = tested on: HL-60; test: Cytotoxicity against human HL60 cells after 72 hrs by trypan blue assay; type: functional, cell-based; details: HL-60, 72 h
Summary of the method: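 HL-60 cells kept in RPMI 1640 with 15% heat-inactivated FCS plus antibiotics, 37 °C, 5% CO2. 4×10^4 cells/well seeded, 24 h, then a range of concentrations added to complete medium for 72 h. Cell number counted by trypan blue; IC50 is the concentration giving 50% fewer cells than control cultures.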

[2] = tested on: HeLa; test: Cytotoxicity against human HeLa cells after 72 hrs by trypan blue assay; type: functional, cell-based
Summary of the method: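 HeLa cells kept in Ham's F-12 with 10% heat-inactivated FCS plus antibiotics, 37 °C, 5% CO2. 4×10^4 cells/well seeded, 24 h, medium renewed, then a range of concentrations added for 72 h. Viability by trypan blue; IC50 is the concentration giving 50% fewer cells than control.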

[3] = tested on: Salmonidae; test: Binding affinity to Salmon testes DNA assessed as drug-DNA complex formation by linear flow dichroism method
Summary of the method: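 Salmon testes DNA at 1.6×10^-3 M in ETN buffer (10 mM Tris, 10 mM NaCl, 1 mM EDTA, pH 7). DNA concentration set from extinction coefficient 6600 M(p)-1 cm-1 at 260 nm. Linear dichroism spectra recorded at 25 °C at [drug]/[DNA] = 0.00 and 0.08.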

[4] = tested on: HeLa; test: Induction of apoptosis in human HeLa cells assessed as dead cell count at 50 uM treated for 48 hrs before Annexin-V-FITC PI staining by flow cytometry; type: functional
[5] = species: Rattus norvegicus; test: Effect on mitochondrial swelling in rat liver mitochondria assessed as complete collapse of electrical membrane potential at 50 uM in presence of Ca2+; type: functional
[6] = species: Rattus norvegicus; test: Induction of apoptosis inducing factor release in rat liver mitochondria at 50 uM by Western blotting in presence of Ca2+; type: functional
Summary of the method: (§1)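 Rat liver mitochondria (1 mg protein/mL) incubated 15 min at 20 °C in standard medium with 30 μM Ca2+ unless omitted. Agent 50 μM, CsA 1 μM. Supernatant after 13,000 g, 10 min, 4 °C, concentrated and run on SDS-PAGE (15% for cyt c, 10% for AIF). Western blot with anti-cyt c and anti-AIF antibodies.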

[7] = species: Rattus norvegicus; test: Effect on mitochondrial swelling in rat liver mitochondria assessed as complete collapse of electrical membrane potential at 50 uM in presence of cyclosporin A; type: functional
[8] = tested on: HeLa; test: Induction of apoptosis in human HeLa cells assessed as late stage apoptotic cell count at 50 uM treated for 24 hrs before Annexin-V-FITC PI staining by flow cytometry; type: functional
Summary of the method: (§2)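 Near-confluent HeLa cells exposed to 50 μM agent for 0, 24 or 48 h at 37 °C. About 5×10^5 cells in binding buffer (10 mM Hepes pH 7.5, 140 mM NaCl, 2.5 mM CaCl2) stained with 1 μg/ml Annexin V-FITC and 1 μg/ml PI, 10 min at room temperature in the dark. Flow cytometry; mean of three independent experiments.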

[9] = tested on: HeLa; test: Induction of apoptosis in human HeLa cells assessed as early stage apoptotic cell count at 50 uM treated for 48 hrs before Annexin-V-FITC PI staining by flow cytometry; type: functional; summary of the method: as §2
[10] = species: Rattus norvegicus; test: Decrease in mitochondrial sulfydryl groups in rat liver mitochondria at 50 uM in presence of DTE; type: functional
Summary of the method: (§3)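 Rat liver mitochondria (1 mg protein/mL) at 20 °C in 250 mM sucrose, 10 mM Hepes pH 7.4, 5 mM succinate, 1.25 μM rotenone with 30 μM Ca2+ unless omitted. Agent 50 μM; DTE 2 mM where present. Protein thiol oxidation measured; mean ± SD of four independent experiments.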

[11] = tested on: HeLa; test: Induction of apoptosis in human HeLa cells assessed as early stage apoptotic cell count at 50 uM using Annexin-V-FITC PI stain by flow cytometry; type: functional; summary of the method: as §2
[12] = tested on: HeLa; test: Induction of apoptosis in human HeLa cells assessed as non apoptotic cell count at 50 uM treated for 24 hrs before Annexin-V-FITC PI staining by flow cytometry; type: functional; summary of the method: as §2
[13] = species: Rattus norvegicus; test: Decrease in mitochondrial sulfydryl groups in rat liver mitochondria at 50 uM; type: functional; set-up: scale not given: the % may be the effect or the level left; summary of the method: as §3
[14] = species: Rattus norvegicus; test: Decrease in mitochondrial sulfydryl groups in rat liver mitochondria at 50 uM in presence of Ca2+; type: functional; summary of the method: as §3
[15] = species: Rattus norvegicus; test: Increase in hydrogen peroxide production in rat liver mitochondria assessed per mg of protein at 50 uM; type: functional
Summary of the method: (§4)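 Rat liver mitochondria, 1 mg protein/mL, 20 °C, standard succinate/rotenone medium pH 7.4 with 30 μM Ca2+ unless omitted. Agent 50 μM. H2O2 measured fluorometrically by the scopoletin method, expressed per mg protein; mean ± SD of four independent experiments.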

[16] = species: Rattus norvegicus; test: Effect on mitochondrial swelling in rat liver mitochondria assessed as complete collapse of electrical membrane potential at 50 uM; type: functional
[17] = species: Rattus norvegicus; test: Increase in hydrogen peroxide production in rat liver mitochondria assessed per mg of protein at 50 uM in presence of CA2+; type: functional; summary of the method: as §4
[18] = species: Rattus norvegicus; test: Induction of cytochrome c release in rat liver mitochondria at 50 uM by Western blotting in presence of Ca2+; type: functional; summary of the method: as §1
[19] = tested on: HeLa; test: Induction of DNA fragmentation in human HeLa cells at 100 uM after 24 hrs; type: functional, cell-based
Summary of the method: (§5)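 HeLa cells (5×10^5) grown 24 h at 37 °C, optionally pretreated 30 min at 37 °C with 5 μM CsA. Medium renewed, agent added at 100 μM for 24 h. Extracted DNA in TE buffer run on 0.8% agarose gel in TBE, pH 8.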

[20] = tested on: HeLa; test: Induction of apoptosis in human HeLa cells assessed as dead cell count at 50 uM treated for 24 hrs before Annexin-V-FITC PI staining by flow cytometry; type: functional
[21] = tested on: HeLa; test: Induction of apoptosis in human HeLa cells assessed as late stage apoptotic cell count at 50 uM treated for 48 hrs before Annexin-V-FITC PI staining by flow cytometry; type: functional; summary of the method: as §2
[22] = species: Rattus norvegicus; test: Effect on mitochondrial swelling in rat liver mitochondria assessed as complete collapse of electrical membrane potential at 50 uM in presence of N-ethylmaleimide; type: functional
[23] = tested on: HeLa; test: Induction of apoptosis in human HeLa cells assessed as early stage apoptotic cell count at 50 uM treated for 24 hrs before Annexin-V-FITC PI staining by flow cytometry; type: functional; summary of the method: as §2
[24] = tested on: HeLa; test: Induction of apoptosis in human HeLa cells assessed as non apoptotic cell count at 50 uM treated for 48 hrs before Annexin-V-FITC PI staining by flow cytometry; type: functional; summary of the method: as §2
[25] = species: Rattus norvegicus; test: Effect on mitochondrial swelling in rat liver mitochondria assessed as complete collapse of electrical membrane potential at 50 uM in presence of bongkrekic acid; type: functional
[26] = tested on: HeLa; test: Induction of DNA fragmentation in human HeLa cells at 100 uM after 24 hrs in presence of cyclosporin A; type: functional, cell-based; summary of the method: as §5
[27] = species: Rattus norvegicus; test: Induction of apoptosis inducing factor release in rat liver mitochondria at 50 uM by Western blotting in presence of cyclosporin A; type: functional; summary of the method: as §1
[28] = tested on: HeLa; test: Induction of mitochondrial membrane depolarization in human HeLa cells at 50 uM after 24 hrs by FL2 staining; type: functional
Summary of the method: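 Near-confluent HeLa cells given 50 μM agent in DMSO for 24 h at 37 °C; JC-1 added at […] final for the last 10 min. Positive control 20 μM H2O2 for 24 h. After cold PBS wash, flow cytometry with 488 nm excitation; monomers at 530 nm, aggregates (FL2) at 585/650 nm. At least 10,000 events; one of four experiments.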

[29] = tested on: HeLa; test: Induction of apoptosis in human HeLa cells assessed as dead cell count at 50 uM using Annexin-V-FITC PI stain by flow cytometry; type: functional
[30] = tested on: HeLa; test: Cytotoxicity against human HeLa cells assessed as viable cells at 6 uM after 72 hrs by trypan blue assay in presence of cyclosporin A; type: functional; details: read-out: Activity
Summary of the method: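 HeLa cells seeded, after 24 h pretreated 30 min with 2 μM CsA. Medium renewed, 6 μM agent added, 72 h. Viable cells counted by trypan blue and expressed as percent of control culture cell number.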

[31] = species: Rattus norvegicus; test: Effect on mitochondrial swelling in rat liver mitochondria assessed as complete collapse of electrical membrane potential at 50 uM in presence of ADP; type: functional
[32] = tested on: HeLa; test: Induction of apoptosis in human HeLa cells assessed as late stage apoptotic cell count at 50 uM using Annexin-V-FITC PI stain by flow cytometry; type: functional; summary of the method: as §2
[33] = species: Rattus norvegicus; test: Induction of cytochrome c release in rat liver mitochondria at 50 uM by Western blotting in presence of cyclosporin A; type: functional; summary of the method: as §1
[34] = tested on: HeLa; test: Induction of apoptosis in human HeLa cells assessed as non apoptotic cell count at 50 uM using Annexin-V-FITC PI stain by flow cytometry; type: functional; summary of the method: as §2

COc1ccc2c(c1)SCc1cnc(-c3ccccc3)nc1-2
IC50 [1]: 7.15 µM

Clc1ccc(-n2ncc3c2-c2ccc(Cl)cc2SC3)cc1
IC50 [1]: > 20 µM | IC50 [2]: > 20 µM

COc1ccc(-n2ncc3c2-c2ccc(OC)cc2SC3)cc1
Activity [3]: inactive | IC50 [1]: 6.6 µM | IC50 [2]: 17.8 µM

COc1ccc(-n2cc3c(n2)-c2ccc(OC)cc2SC3)cc1
IC50 [1]: > 20 µM | IC50 [2]: > 20 µM

COc1ccc2c(c1)SCc1cnn(-c3ccccc3)c1-2
Activity [3]: inactive | IC50 [1]: 12.5 µM | IC50 [2]: 17.2 µM

Clc1ccc2c(c1)SCc1cn[nH]c1-2
IC50 [1]: > 20 µM | IC50 [2]: > 20 µM

COc1ccc2c(c1)SCc1cn[nH]c1-2
IC50 [1]: > 20 µM | IC50 [2]: > 20 µM

COc1ccc2c(c1)SCc1cn(-c3ccc(Cl)cc3)nc1-2
IC50 [1]: > 20 µM | IC50 [2]: > 20 µM

COc1ccc2c(c1)SCc1cn(-c3ccccc3)nc1-2
IC50 [1]: > 20 µM | IC50 [2]: > 20 µM

Clc1ccc2c(c1)SCc1cnn(-c3ccccc3)c1-2
IC50 [1]: > 20 µM | IC50 [2]: > 20 µM

COc1ccc2c(c1)SCc1cnn(-c3ccc(Cl)cc3)c1-2
Activity [4]: 11.6% | Activity [5]: Active | Activity [6]: Active | Activity [7]: inactive | Activity [8]: 28.2% | Activity [9]: 8.5% | Activity [10]: Active | Activity [11]: 4.8% | Activity [12]: 46.7% | Activity [13]: 20% | Activity [14]: 2 | Activity [15]: 0.25 nmol | Activity [3]: inactive | IC50 [1]: 3.8 µM | Activity [16]: inactive | Activity [17]: 0.55 nmol | Activity [18]: Active | Activity [19]: Active | Activity [20]: 5.4% | Activity [21]: 39% | IC50 [2]: 6.7 µM | Activity [22]: inactive | Activity [23]: 19.7% | Activity [24]: 40.9% | Activity [25]: inactive | Activity [26]: inactive | Activity [27]: inactive | Activity [28]: 39.4% | Activity [29]: 0.6% | viability at 6 µM [30]: 64% | Activity [31]: inactive | Activity [32]: 1.2% | Activity [33]: inactive | Activity [34]: 93.4%

COc1ccc(-n2ncc3c2-c2ccc(Cl)cc2SC3)cc1
IC50 [1]: > 20 µM | IC50 [2]: > 20 µM

Source: ChEMBL document CHEMBL1139283, “Synthesis and biological activity of 1,4-dihydrobenzothiopyrano[4,3-c]pyrazole derivatives, novel pro-apoptotic mitochondrial targeted agents” (Bioorg Med Chem, 2009)
